ChEMBL document CHEMBL1138354, “2-(2'-((dimethylamino)methyl)-4'-(fluoroalkoxy)-phenylthio)benzenamine derivatives as serotonin transporter imaging agents” (J Med Chem, 2007)

Experiments:
Spleen [1] = test: Biodistribution in iv dosed rat spleen after 120 mins; format: ADME, organism-based; conditions: in vivo, 2 h
Summary of the method: (§1)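 Rats, 3 per group, under isoflurane. ¹⁸F tracer (10–100 μCi) in 0.2 ml sterile water with 1 mg/mL BSA injected into the femoral vein. Killed by cervical dislocation under anesthesia at the stated time. Organs removed, weighed and counted. % dose/organ calculated against counts of a 1% diluted aliquot of the injected dose.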

Striatum [2] = test: Biodistribution in iv dosed rat striatum assessed as radioactivity after 30 mins; format: ADME, organism-based; conditions: in vivo, 0.5 h
Liver [3] = test: Biodistribution in iv dosed rat liver after 60 mins; format: ADME, organism-based; conditions: in vivo, 1 h
Summary of the method: (§2)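 [18F]-labeled tracer was given to rats under isoflurane anesthesia: 0.2 ml sterile water with 1 mg/mL BSA and 10–100 μCi, into the femoral vein. Three rats per group. Animals were killed by cervical dislocation under anesthesia at the stated time. Organs were removed, weighed and counted. Uptake was calculated as percent dose against a 1% aliquot of the injected dose counted alongside.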

Muscle tissue [4] = test: Biodistribution in iv dosed rat muscle after 2 mins; format: ADME, organism-based; conditions: in vivo; summary of the method: as §2
Nucleic Acid [5] = test: Ratio of drug level in cortex to cerebellum in rat assessed as radioactivity after 30 mins; format: ADME, tissue-based; conditions: in vivo, 0.5 h
Summary of the method: (§3)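 Groups of three normal rats under isoflurane received the [18F] tracer (10–100 μCi in 0.2 ml sterile water containing 1 mg/mL BSA) into the femoral vein. They were killed by cervical dislocation under anesthesia at the stated time. Cortex, striatum, hippocampus, hypothalamus and cerebellum were dissected, weighed and gamma-counted. %dose/g was set against a 100-fold diluted dose aliquot, and each region was divided by cerebellum.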

Kidney [6] = test: Biodistribution in iv dosed rat kidney after 30 mins; format: ADME, organism-based; conditions: in vivo, 0.5 h; summary of the method: as §2
Kidney [7] = test: Biodistribution in iv dosed rat kidney after 2 mins; format: ADME, organism-based; conditions: in vivo; summary of the method: as §2
Brain [8] = test: Biodistribution in iv dosed rat brain after 120 mins; format: ADME, organism-based; conditions: in vivo, 2 h; summary of the method: as §2
Nucleic Acid [9] = test: Ratio of drug level in hypothalamus to cerebellum in rat assessed as radioactivity after 60 mins; format: ADME, tissue-based; conditions: in vivo, 1 h
Brain [10] = test: Biodistribution in iv dosed rat brain after 30 mins; format: ADME, organism-based; conditions: in vivo, 0.5 h; summary of the method: as §2
Brain [11] = test: Biodistribution in iv dosed rat brain after 240 mins; format: ADME, organism-based; conditions: in vivo, 4 h; summary of the method: as §2
Liver [12] = test: Biodistribution in iv dosed rat liver after 30 mins; format: ADME, organism-based; conditions: in vivo, 0.5 h; summary of the method: as §2
Lung [13] = test: Biodistribution in iv dosed rat lungs after 120 mins; format: ADME, organism-based; conditions: in vivo, 2 h; summary of the method: as §2
Nucleic Acid [14] = test: Ratio of drug level in striatum to cerebellum in rat assessed as radioactivity after 120 mins; format: ADME, tissue-based; conditions: in vivo, 2 h; summary of the method: as §3
Spleen [15] = test: Biodistribution in iv dosed rat spleen after 30 mins; format: ADME, organism-based; conditions: in vivo, 0.5 h; summary of the method: as §1
Spleen [16] = test: Biodistribution in iv dosed rat spleen after 60 mins; format: ADME, organism-based; conditions: in vivo, 1 h
Nucleic Acid [17] = test: Ratio of drug level in hypothalamus to cerebellum in rat assessed as radioactivity after 240 mins; format: ADME, tissue-based; conditions: in vivo, 4 h
Zone of skin [18] = test: Biodistribution in iv dosed rat skin after 240 mins; format: ADME, organism-based; conditions: in vivo, 4 h
Zone of skin [19] = test: Biodistribution in iv dosed rat skin after 30 mins; format: ADME, organism-based; conditions: in vivo, 0.5 h; summary of the method: as §1
Blood = test: Biodistribution in iv dosed rat blood after 60 mins; format: ADME, organism-based; conditions: in vivo, 1 h; summary of the method: as §2
Spleen [20] = test: Biodistribution in iv dosed rat spleen after 2 mins; format: ADME, organism-based; conditions: in vivo
Muscle tissue [21] = test: Biodistribution in iv dosed rat muscle after 30 mins; format: ADME, organism-based; conditions: in vivo, 0.5 h; summary of the method: as §2
[22] = Partition coefficient, log P at pH 7.4; format: physicochemical; conditions: octanol/water
Bone [23] = test: Biodistribution in iv dosed rat bone after 2 mins; format: ADME, organism-based, Bone element; conditions: in vivo; summary of the method: as §2
Lung [24] = test: Biodistribution in iv dosed rat lungs after 30 mins; format: ADME, organism-based; conditions: in vivo, 0.5 h; summary of the method: as §2
Bone [25] = test: Biodistribution in iv dosed rat bone after 60 mins; format: ADME, organism-based, Bone element; conditions: in vivo, 1 h; summary of the method: as §2
Heart = test: Biodistribution in iv dosed rat heart after 2 mins; format: ADME, organism-based; conditions: in vivo; summary of the method: as §2
Lung [26] = test: Biodistribution in iv dosed rat lungs after 240 mins; format: ADME, organism-based; conditions: in vivo, 4 h; summary of the method: as §2
Striatum [27] = test: Biodistribution in iv dosed rat striatum assessed as radioactivity after 120 mins; format: ADME, organism-based; conditions: in vivo, 2 h
Nucleic Acid [28] = test: Ratio of drug level in cortex to cerebellum in rat assessed as radioactivity after 2 mins; format: ADME, tissue-based; conditions: in vivo
Muscle tissue [29] = test: Biodistribution in iv dosed rat muscle after 120 mins; format: ADME, organism-based; conditions: in vivo, 2 h; summary of the method: as §2
Kidney [30] = test: Biodistribution in iv dosed rat kidney after 120 mins; format: ADME, organism-based; conditions: in vivo, 2 h; summary of the method: as §2

- Drug uptake (Spleen [1]): 0.26 %ID
- Drug uptake (Striatum [2]): 0.8 % ID/g
- Drug uptake (Liver [3]): 3.74 %ID
- Drug uptake (Muscle tissue [4]): 16.55 %ID
- Ratio (Nucleic Acid [5]): 3.26
- Drug uptake (Kidney [6]): 4.56 %ID
- Drug uptake (Kidney [7]): 7.93 %ID
- Drug uptake (Brain [8]): 0.63 %ID
- Ratio (Nucleic Acid [9]): 5.52
- Drug uptake (Brain [10]): 1.85 %ID
- Drug uptake (Brain [11]): 0.18 %ID
- Drug uptake (Liver [12]): 4.24 %ID
- Drug uptake (Lung [13]): 0.53 %ID
- Ratio (Nucleic Acid [14]): 3.85
- Drug uptake (Spleen [15]): 0.65 %ID
- Drug uptake (Spleen [16]): 0.35 %ID
- Ratio (Nucleic Acid [17]): 6.58
- Drug uptake (Zone of skin [18]): 3.77 %ID
- Drug uptake (Zone of skin [19]): 8.66 %ID
- Drug uptake (Blood): 3.1 %ID
- Drug uptake (Spleen [20]): 1.22 %ID
- Drug uptake (Muscle tissue [21]): 9.46 %ID
- logD [22]: 2.15
- Drug uptake (Bone [23]): 8.67 %ID
- Drug uptake (Lung [24]): 2.25 %ID
- Drug uptake (Bone [25]): 4.87 %ID
- Drug uptake (Heart): 0.95 %ID
- Drug uptake (Lung [26]): 0.33 %ID
- Drug uptake (Striatum [27]): 0.36 % ID/g
- Ratio (Nucleic Acid [28]): 1.53
- Drug uptake (Muscle tissue [29]): 4.24 %ID
- Drug uptake (Kidney [30]): 2.66 %ID
SMILES: CN(C)Cc1cc(OCC[18F])ccc1Sc1ccccc1N
